From PubChem
CHRM5 PAM: human M5 muscarinic receptor positive allosteric modulators, primary screen, CHO-K1 cells, Fluo-8 calcium fluorescence; Muscarinic acetylcholine receptor M5 (Homo sapiens), P08912; CHO-K1 hM5, ACh EC20 PAM; 0% = ACh EC20, 100% = ACh EC100; activation, % at 3 µM; hit rate 0.3% among 360,000;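 active means activation above the run cutoff, the mean activation of all test compounds plus 3 SD, cut at about 18% in these data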
Target sequence (P08912 whole entry, looked up): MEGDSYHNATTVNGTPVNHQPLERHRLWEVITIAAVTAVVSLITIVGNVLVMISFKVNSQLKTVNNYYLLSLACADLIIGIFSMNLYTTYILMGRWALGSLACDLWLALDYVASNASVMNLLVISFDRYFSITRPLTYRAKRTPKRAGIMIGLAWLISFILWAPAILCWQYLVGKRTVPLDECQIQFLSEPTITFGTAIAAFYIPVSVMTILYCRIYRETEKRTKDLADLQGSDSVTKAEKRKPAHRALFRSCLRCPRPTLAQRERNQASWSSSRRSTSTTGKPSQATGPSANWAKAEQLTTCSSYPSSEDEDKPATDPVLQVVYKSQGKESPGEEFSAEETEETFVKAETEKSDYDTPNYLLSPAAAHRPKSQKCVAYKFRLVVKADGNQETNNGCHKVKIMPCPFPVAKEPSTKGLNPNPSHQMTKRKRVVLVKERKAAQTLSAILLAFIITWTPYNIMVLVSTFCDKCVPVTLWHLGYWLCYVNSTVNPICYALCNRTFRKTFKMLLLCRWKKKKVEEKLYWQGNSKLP
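Probe or stimulus: acetylcholine, EC20 level; Assay system: human M5 receptor in CHO-K1 cells; Schedule: compound preincubation 140 s before EC20 acetylcholine addition; Technique: intracellular calcium via Fluo-8 fluorescence; Dosing: single-point, 3 µM nominal; Read-out basis: percent activation from peak-over-basal fluorescence ratio, scaled EC20-to-EC100 acetylcholine; Repeats: one well per compound, no replicates.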
CHRM4 antagonist: human M4 muscarinic receptor antagonists, primary screen, CHO cells, Fluo-8 calcium fluorescence; Muscarinic acetylcholine receptor M4 (Homo sapiens), P08173; CHO-hM4 cells, ACh EC80; inhibition, % at 3 µM; hit rate 0.73% among 360,000; AID 624125, 2012;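 active means inhibition above its plate's cutoff, the mean inhibition of sample wells plus 3 SD, cut at about 27% in these data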;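 further: 0% = acetylcholine EC80 with DMSO and 100% = DMSO without agonist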
M5 ag: human M5 muscarinic receptor agonists, primary screen, CHO-K1 cells, Fluo-8 calcium fluorescence; activation, % at 3 µM; AID 624037, 2012; Muscarinic acetylcholine receptor M5 (Homo sapiens), P08912; hit rate 0.19% among 360,000; CHO-K1 hM5 cells; 0% DMSO wells, 100% maximal acetylcholine response;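 active means activation above the run's mean over test compounds plus 3 SD, cut at about 23% in these data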;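 further: signal is peak over basal fluorescence ratio across the kinetic read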
CHRM5 antagonist: human M5 muscarinic receptor antagonists, primary screen, CHO cells, Fluo-8 calcium fluorescence. Muscarinic acetylcholine receptor M5 (Homo sapiens), P08912. CHO-hM5 cells, ACh EC80. inhibition, % at 3 µM. hit rate 0.59% among 360,000. AID 624040, 2012;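 active means inhibition above a per-plate cutoff, the mean of that plate's test compounds plus 3 SD, cut at about 27% in these data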;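 further: 0% = acetylcholine EC80 with DMSO and 100% = DMSO without agonist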
CHRM4 agonist: human M4 muscarinic receptor agonists, primary screen, CHO-K1 cells, Fluo-8 calcium fluorescence; activation, % at 3 µM; CHO-K1 hM4/Gqi5; vehicle 0%, full acetylcholine response 100%; Muscarinic acetylcholine receptor M4 (Homo sapiens), P08173; hit rate 0.14% among 360,000;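 active means activation above the run mean over all test wells plus 3 SD, cut at about 32% in these data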;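 further: peak over basal fluorescence ratio per well then scaled between controls; 0% = DMSO wells and 100% = acetylcholine at EC100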
CHRM4 PAM: human M4 muscarinic receptor positive allosteric modulators, primary screen, CHO-K1 cells, Fluo-8 calcium fluorescence. hit rate 0.4% among 360,000. Muscarinic acetylcholine receptor M4 (Homo sapiens), P08173. activation, % at 3 µM. AID 624126, 2012. CHO-K1 hM4/Gqi5, ACh EC20; 0% = ACh EC20, 100% = maximal ACh;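 active means activation above its plate's cutoff, the mean activation of sample wells plus 3 SD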
* hit, by the source's call. Rows were chosen to be rich in hits. Some 1.8% of all compounds tested hit in one or more screens of this group.

SMILES	CHRM5 PAM	CHRM4 antagonist	M5 ag	CHRM5 antagonist	CHRM4 agonist	CHRM4 PAM
CC(C)(C)C(=O)NC(=S)NNC(=O)c1ccc(-c2ccccc2)cc1	-39	98*	101*	97*	141*	-54
O=C1CCN(Cc2ccccc2)C(=O)N1	7	-4	2	3	1	12
COc1cc(C)nc(N(C)C(C)=O)n1	-8	-4	-1	7	0	3
Cc1cc(S(=O)(=O)Nc2ccc(C(=O)NCc3cccnc3)cc2)ccc1F	4	-2	-3	-14	0	-4
O=C(c1ccc(OC2CCN(CCCc3ccccc3)CC2)cc1)N1CCCC1	-15	30*	-8	16	2	-15
COc1cc(OCc2ccccc2)c(C(=O)/C=C/c2ccc3c(c2)OCO3)c(OC)c1OC	-7	-15	-8	-3	2	-8
Cc1ccc(-n2nnnc2Sc2ccc(S(=O)(=O)NCCN(C)C)cc2[N+](=O)[O-])cc1	-6	34*	-8	2	11	-18
O=S(=O)(c1ccc(NC(=S)NCc2ccc(F)cc2)cc1)N1CCOCC1	-8	3	7	12	16	-4
CN1CCN(CCC(=O)N2c3ccccc3Sc3ccc(Cl)cc32)CC1	-15	21	-7	9	0	-20
C[C@@H]1COC(=O)[C@H](CC(=O)OC(C)(C)C)C/C=C\C[C@H](CC(=O)N(CCO)Cc2ccccc2)C(=O)N1	3	4	-5	15	0	11
Clc1cccc(Cl)c1Cn1ccc(C2CC2)n1	5	1	-2	5	0	1
COc1ccc(NS(=O)(=O)c2cccc(C(=O)N/N=C/c3cn(-c4ccccc4)nc3-c3ccccc3)c2)cc1	-3	51*	-2	11	1	-20
CN(C)CCCNC(=S)NCC(c1ccc(Cl)cc1Cl)c1c[nH]c2ccccc12 (stereo not given)	3	29*	-5	7	16	-11
Cc1cccc(CNC(=O)C2CCC(=O)N(Cc3ccccc3F)C2)n1 (stereo not given)	2	-7	-4	-1	1	21*
Cc1csc(NC(=O)CSc2nnc(-c3ccoc3C)o2)n1	0	-17	-1	-2	3	9
O=C(c1cccc(S(=O)(=O)N2CCCC2)c1)N1CCN(S(=O)(=O)c2cccc(Cl)c2)CC1	-5	-5	-3	9	12	-5
Cc1cc(/C=N/n2cnnc2)c(C)n1-c1ccc(OCc2ccc(Cl)cc2)cc1	-15	30*	-5	25	5	-12
O=C(CCN1CCOCC1)N1c2ccccc2Sc2ccc(Cl)cc21	-17	57*	-7	95*	1	-19
COC(=O)CC1(CC(N)=O)SCCS1	9	-5	4	-2	1	5
O=C(Nc1ccc(Cl)cc1)Nc1nnc(CSCc2ccccc2)s1	0	4	-1	3	3	29*
C(=C\c1ccccc1)/CN1CCN(C(c2cccs2)c2nnnn2-c2ccc3c(c2)OCCO3)CC1 (stereo not given)	-23	29*	-7	70*	4	-16
O=C(Nc1c(C(=O)N2CCC(N3CCCCC3)CC2)oc2ccccc12)c1ccc(F)cc1	5	-1	-8	4	1	-1
CN1/C(=C/C=C(C#N)C#N)C(C)(C)c2ccccc21	9	-6	2	1	0	-7
CC(C)(CNC(=S)NCCc1ccccc1)CNC(=S)NCCc1ccccc1	-17	26	5	28*	18	-16
COc1ccccc1C(=O)COC(=O)c1cccs1	1	-4	-1	12	2	4
SMILES	CHRM5 PAM	CHRM4 antagonist	M5 ag	CHRM5 antagonist	CHRM4 agonist	CHRM4 PAM
CC(=O)N1c2ccccc2Oc2cc3ccccc3cc21	-6	2	-6	2	-1	-1
Cc1c(CCOC(=O)c2ccc(Cl)cc2Cl)sc[n+]1CC(=O)c1ccccc1	-46	44*	-7	45*	11	-12
CCOc1ccc(NC(=NCc2ccc3c(c2)OCO3)SC2CC(=O)N(c3ccccc3)C2=O)cc1 (stereo not given)	4	-4	-1	-2	0	1
CCN(C(=O)CSc1nc2ccccc2n1C)C1CCS(=O)(=O)C1 (stereo not given)	2	3	1	0	1	6
CCOC(=O)c1oc2ccccc2c1NC(=O)C(C)(C)C	5	-6	-1	6	-1	5
COc1cccc(NC(=O)COC(=O)c2ccc(F)cc2F)c1	2	3	2	-1	2	-3
CC(NC(=O)COc1ccccc1Cl)c1ccccc1 (stereo not given)	2	-16	-3	-5	5	6
CC1(C(=O)NCCc2ccccc2)Cc2c(-c3cccc(C(F)(F)F)c3)ccnc2O1 (stereo not given)	4	-4	-2	-5	0	-1
CN1CCC(=C2c3ccccc3C=Cc3ccccc32)CC1	-18	100*	1	99*	6	-19
Cc1ccc(N2CCCn3c2cc(C)c(C#N)c3=O)cc1Cl	6	1	-1	-5	1	38*
COc1ccc(CN(C)CC(=O)Nc2ccccc2C(=O)NC2CC2)cc1OC	-3	-2	2	16	4	-1
Nc1[nH]n2c(=O)c3c(nc2c1N=Nc1ccc(Cl)cc1)CCCC3	1	-8	-1	0	0	9
COc1ccc([N+](=O)[O-])cc1NC(=S)NC(NC(=O)C(c1ccccc1)c1ccccc1)C(Cl)(Cl)Cl (stereo not given)	-10	27*	0	18	5	-5
C=CC[C@H](CC(=O)N(CCO)Cc1ccccc1)C(=O)NCCOC(=O)[C@H](CC=C)CC(=O)OC(C)(C)C	-1	-7	1	-4	9	-2
CC(C)c1ccc(/C=C/C(=O)NC(=S)NN2CCOCC2)cc1	-3	-23	-3	5	6	2
Cc1ccc(NC(=O)CSCC(=O)N(C)Cc2c(F)cccc2Cl)cc1	4	-6	3	4	7	-6
